These results are taken from ChEMBL document CHEMBL1154862, “Synthesis of potent BACE-1 inhibitors incorporating a hydroxyethylene isostere as central core” (Eur J Med Chem, 2010).

Experiment [1] deals with T1, Beta-secretase 1 (Homo sapiens, UniProt P56817). In words: Inhibition of BACE1 after 30 mins by homogeneous time resolved fluorescence assay.
In experiment [2] the target is Cathepsin D (Homo sapiens, UniProt P07339). Briefly: Inhibition of human liver cathepsin D after 20 mins by homogeneous time resolved fluorescence assay.
Chain of Cathepsin D (P07339 65-162 limits assumed): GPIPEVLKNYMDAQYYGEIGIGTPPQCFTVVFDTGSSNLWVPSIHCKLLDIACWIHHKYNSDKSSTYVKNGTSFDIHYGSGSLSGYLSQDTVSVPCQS
Chain of Cathepsin D (P07339 169-412 limits assumed): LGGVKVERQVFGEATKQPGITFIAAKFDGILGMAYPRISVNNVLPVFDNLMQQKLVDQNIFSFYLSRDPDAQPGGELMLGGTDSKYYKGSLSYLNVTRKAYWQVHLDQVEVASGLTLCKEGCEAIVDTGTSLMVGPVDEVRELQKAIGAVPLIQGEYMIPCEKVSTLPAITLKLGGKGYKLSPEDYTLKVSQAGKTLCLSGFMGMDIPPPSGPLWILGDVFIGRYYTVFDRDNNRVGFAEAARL
Experiment [3] addresses T1, Beta-secretase 1. Briefly: Inhibition of human BACE1 in HEK293 cells stably co-transfected with mutant APP(swAPP751) assessed as Amyloid beta 1-40 level after 24 hrs by ELISA. Format: cell-based. In short, it runs like this: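 HEK-293 cells stably expressing Swedish mutant APP (swAPP751), grown in DMEM with 10% FCS, penicillin/streptomycin and 200 µg/mL hygromycin at 37 °C, 5% CO2. Seeded 2 × 10^4 cells/well, settled overnight, washed once with fresh medium, then inhibitor added (DMSO at most 1% final). Medium collected after 24 h; secreted Aβ1–40 measured by ELISA.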
(In general: An ELISA detects its analyte on a solid surface through an enzyme-linked reagent.)

T1 sequence (P56817 whole entry): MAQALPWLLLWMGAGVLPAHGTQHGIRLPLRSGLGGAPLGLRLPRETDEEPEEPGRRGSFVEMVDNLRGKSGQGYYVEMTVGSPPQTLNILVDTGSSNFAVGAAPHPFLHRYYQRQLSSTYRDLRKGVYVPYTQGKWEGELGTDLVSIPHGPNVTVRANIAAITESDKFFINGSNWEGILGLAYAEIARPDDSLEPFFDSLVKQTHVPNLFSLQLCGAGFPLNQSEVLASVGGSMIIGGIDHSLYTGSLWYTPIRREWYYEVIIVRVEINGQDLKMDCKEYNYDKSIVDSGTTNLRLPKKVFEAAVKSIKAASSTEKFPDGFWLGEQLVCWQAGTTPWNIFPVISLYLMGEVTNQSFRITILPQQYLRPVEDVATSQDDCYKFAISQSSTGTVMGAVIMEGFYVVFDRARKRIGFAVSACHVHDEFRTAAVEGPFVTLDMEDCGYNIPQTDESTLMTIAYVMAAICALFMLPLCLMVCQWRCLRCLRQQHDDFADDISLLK

For `CC(C)[C@H](NC(=O)[C@H](C)C[C@H](O)[C@H](COc1cc(F)cc(F)c1)NC(=O)c1cc(C(=O)N[C@H](C)c2ccccc2)cc(N(C)S(C)(=O)=O)c1)C(=O)NCc1ccccc1`, the half-inhibitory concentration (IC50) (usually the concentration needed to halve the response being measured) in experiment [1] was 3.1 nM; in experiment [2], 59 nM; in experiment [3], 160 nM.
With `CNC(=O)c1cc(C(=O)N[C@@H](COCc2cc(F)cc(F)c2)[C@@H](O)C[C@@H](C)C(=O)N[C@H](C(=O)NCc2ccccc2)C(C)C)cc(N(C)S(C)(=O)=O)c1`, the figures for the IC50 in experiment [1] and in experiment [2] were 1260 nM and greater than 5000 nM, respectively.
As to `CC(C)[C@H](NC(=O)[C@H](C)C[C@H](O)[C@H](COCc1ccccc1)NC(=O)c1cc(C(=O)N[C@H](C)c2ccccc2)cc(N(C)S(C)(=O)=O)c1)C(=O)NCc1ccccc1`, the 50% inhibitory concentration (IC50) in experiment [1] came out at 3.6 nM; in experiment [2] it was 41 nM; in experiment [3], 1000 nM.
Regarding `C[C@H](C[C@H](O)[C@H](COCc1cc(F)cc(F)c1)NC(=O)c1cc(C(=O)N[C@H](C)c2ccccc2)cc(N(C)S(C)(=O)=O)c1)C(=O)NC1CC1`, the figures for the concentration for half-maximal inhibition (IC50) in experiment [1] and in experiment [2] were greater than 10000 nM and greater than 5000 nM, respectively.
For the compound `CSCC[C@H](NC(=O)[C@@H](NC(=O)OC(C)(C)C)C(C)C)C(=O)N[C@@H](COCc1cc(F)cc(F)c1)[C@@H](O)C[C@@H](C)C(=O)N[C@H](C(=O)NCc1ccccc1)C(C)C`, the IC50 in experiment [1] was 10000 nM; in experiment [2] it was 0.63 nM.
On to `CC(C)[C@H](NC(=O)[C@H](C)C[C@H](O)[C@H](COCc1cc(F)cc(F)c1)NC(=O)c1cc(C(=O)N[C@H](C)c2ccccc2)cc(N(C)S(C)(=O)=O)c1)C(=O)NCc1ccccc1`, for which the IC50 in experiment [2] is 210 nM; in experiment [3] it was 4500 nM.
Regarding `CC(C)[C@H](NC(=O)[C@@H](C)C[C@H](O)[C@H](COc1cc(F)cc(F)c1)NC(=O)c1cc(C(=O)N[C@H](C)c2ccccc2)cc(N(C)S(C)(=O)=O)c1)C(=O)NCc1ccccc1`, the IC50 in experiment [1] is 10 nM; in experiment [2] it was 120 nM; in experiment [3] it was 340 nM.
